# According to ChEMBL document CHEMBL1122612, “7-(Ethoxycarbonyl)-6,8-dimethyl-2-phenyl-1(2H)-phthalazinone derivatives: synthesis and inhibitory effects on platelet aggregation” (J Med Chem, 1984):
# Species on record: Oryctolagus cuniculus
# Assay: Inhibition of arachidonic acid induced platelet aggregation in rabbit platelet rich plasma
# Format: functional
# Details: read-out: ED50 (the source's name)
# Method in brief: (§1)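 Rabbit blood drawn from the carotid artery (pentobarbital anaesthesia, 35 mg/kg iv) into 3.8% sodium citrate (1/10 volume). PRP obtained by spinning at 150g for 15 min; 3.5-4.5 × 10^5 platelets/μL. Compound in Me2SO (≤0.5% final) preincubated 3 min at 37 °C with 1200 rpm stirring. Aggregation then started with 137 μM AA (final) and read turbidimetrically. Inhibition = maximum deflection relative to vehicle; ED50 range from three experiments.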
row,SMILES,EC50 [µM]
1,CCOC(=O)c1c(C)cc2cnn(-c3ccc(S(C)(=O)=O)cc3)c(=O)c2c1C,≥ 50
2,CCOC(=O)c1c(C)cc2cnn(-c3cccc(OC)c3)c(=O)c2c1C,≥ 50
3,CCOC(=O)c1c(C)cc2cnn(-c3ccc(F)cc3)c(=O)c2c1C,≥ 50
4,CCOC(=O)c1ccc(-n2ncc3cc(C)c(C(=O)OCC)c(C)c3c2=O)cc1,≥ 50
5,COc1cc2cnn(-c3ccccc3Cl)c(=O)c2cc1OC,≥ 100
6,CCOC(=O)c1c(C)cc2cnn(-c3ccc(OC)c(OC)c3)c(=O)c2c1C,≥ 50
7,CCOC(=O)c1c(C)cc2cnn(-c3ccc([N+](=O)[O-])cc3)c(=O)c2c1C,≥ 50
8,COc1cc2cnn(-c3ccccc3)c(=O)c2cc1OC,≥ 100
9,CCOC(=O)c1c(C)cc2cnn(-c3ccc(NC(C)=O)cc3)c(=O)c2c1C,≥ 50
10,COc1ccc(-n2ncc3cc(OC)c(OC)cc3c2=O)cc1,≥ 100
11,CCOC(=O)c1c(C)cc2cnn(-c3ccc(C)c(Cl)c3)c(=O)c2c1C,≥ 50
12,COc1ccc(-n2ncc3cc(OC)c(OC)cc3c2=O)cc1OC,≥ 100
13,CCOC(=O)c1c(C)cc2cnn(-c3ccc(C(=O)O)cc3)c(=O)c2c1C,≥ 50

# Species on record: Oryctolagus cuniculus
# Assay: Inhibition of arachidonic acid induced platelet aggregation in rabbit platelet rich plasma, range 5-10
# Format: functional
# Details: read-out: ED50 (the source's name)
# Method in brief: as §1
row,SMILES,EC50 [µM]
1,CCOC(=O)c1c(C)cc2cnn(-c3ccccc3C)c(=O)c2c1C,5
2,CCOC(=O)c1c(C)cc2cnn(-c3ccc(OC)cc3)c(=O)c2c1C,5

# Species on record: Oryctolagus cuniculus
# Assay: Inhibition of arachidonic acid induced platelet aggregation in rabbit platelet rich plasma, range 50-100
# Format: functional
# Details: read-out: ED50 (the source's name)
# Method in brief: as §1
row,SMILES,EC50 [µM]
1,CCOC(=O)c1c(C)cc2cnn(-c3cccc(C)c3)c(=O)c2c1C,50

# System: not listed separately
# Assay: Inhibition of human platelet cAMP Phosphodiesterase
# Format: functional
# Details: not given
# Method in brief: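 Low-Km cAMP phosphodiesterase from human platelets, prepared and assayed per an earlier method. Result expressed as IC50, the μM concentration inhibiting enzyme activity by 50%.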
row,SMILES,IC50 [µM]
1,CCOC(=O)c1c(C)cc2cnn(-c3ccccc3)c(=O)c2c1C,10
2,CCOC(=O)c1c(C)cc2cnn(-c3ccccc3Cl)c(=O)c2c1C,34
3,COc1ccc(Cc2nccc3cc(OC)c(OC)cc23)cc1OC [PAPAVERINE],0.55

# Species on record: Oryctolagus cuniculus
# Assay: Inhibition of arachidonic acid induced platelet aggregation in rabbit platelet rich plasma, range 25-50
# Format: functional
# Details: read-out: ED50 (the source's name)
# Method in brief: as §1
row,SMILES,EC50 [µM]
1,CCOC(=O)c1c(C)cc2cnn(-c3ccc(C)cc3)c(=O)c2c1C,25
2,CCOC(=O)c1c(C)cc2cnn(-c3ccc(O)cc3)c(=O)c2c1C,25

# Species on record: Oryctolagus cuniculus
# Assay: Inhibition of arachidonic acid induced platelet aggregation in rabbit platelet rich plasma, range 2-5
# Format: functional
# Details: read-out: ED50 (the source's name)
# Method in brief: as §1
row,SMILES,EC50 [µM]
1,CCOC(=O)c1c(C)cc2cnn(-c3ccccc3)c(=O)c2c1C,2
2,CCOC(=O)c1c(C)cc2cnn(-c3ccccc3F)c(=O)c2c1C,2
3,CCOC(=O)c1c(C)cc2cnn(-c3ccccc3Cl)c(=O)c2c1C,2
4,CCOC(=O)c1c(C)cc2cnn(-c3ccc(N)cc3)c(=O)c2c1C,2
